Data as given in ChEMBL document CHEMBL1140733, “Comprehensive study of sansalvamide A derivatives and their structure-activity relationships against drug-resistant colon cancer cell lines” (J Med Chem, 2008).
Square brackets hold non-standard residues; d marks the D form. Peptide text beside a SMILES is read from it. * marks the point of attachment. dNMeF = CN[C@H](Cc1ccccc1)C(=O)O; Cbz = O=C(OCc1ccccc1)*

Columns and labels:
HCT-116 = assay: Cytotoxicity against multidrug-resistant human HCT116 cells at 1 uM by thymidine incorporation assay; assay type: functional
Procedure, shortened: (§1)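 HCT-116 cells were grown in IMDM and HCT-15 in RPMI 1640, each with L-glutamine, 10% FBS and penicillin-streptomycin, at 3000 cells/well. Compound was applied at 1 µM in 1% DMSO for 72 h total, with 3H-thymidine added for the final 16 h. Percent growth inhibition versus DMSO controls was scintillation-counted, averaging three wells in each of three assays.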

HCT-15 = assay: Cytotoxicity against multidrug-resistant human HCT15 cells at 1 uM by thymidine incorporation assay; assay type: functional; procedure, shortened: as §1

Row | Structure (SMILES) | inhibition at 1 µM (HCT-116) [%] | inhibition at 1 µM (HCT-15) [%]
1 | CC[C@H]1NC(=O)[C@H](C(C)C)NC(=O)[C@H](C(C)C)NC(=O)[C@H](Cc2ccccc2)NC(=O)[C@H](C(C)C)NC1=O (HELM PEPTIDE1{F.V.V.[CC[C@@H](N[*:1])C(=O)[*:2]].V}$PEPTIDE1,PEPTIDE1,1:R1-5:R2$$$V2.0) | 16 | 2
2 | CC(C)C[C@@H]1NC(=O)[C@H](Cc2ccccc2)NC(=O)[C@@H](Cc2ccccc2)N(C)C(=O)[C@H](C(C)C)NC(=O)[C@H](CCCCNC(=O)OCc2ccccc2)NC1=O (cyclo(FLK(Cbz)V[dNMeF])) | 38 | 14
3 | CC(C)C[C@H]1NC(=O)[C@@H](Cc2ccccc2)NC(=O)[C@@H](CC(C)C)NC(=O)[C@@H](C(C)C)NC(=O)[C@@H](CC(C)C)NC1=O (HELM PEPTIDE1{[dF].[dL].[dL].[dV].[dL]}$PEPTIDE1,PEPTIDE1,1:R1-5:R2$$$V2.0) | 27 | 15
4 | CC[C@@H]1NC(=O)[C@H](CC(C)C)NC(=O)[C@H](CC(C)C)NC(=O)[C@H](Cc2ccccc2)NC(=O)[C@@H](CC(C)C)NC1=O (HELM PEPTIDE1{[Abu].[dL].F.L.L}$PEPTIDE1,PEPTIDE1,1:R1-5:R2$$$V2.0) | 13 | 8
5 | CC(C)C[C@@H]1NC(=O)[C@H](CC(C)C)N(C)C(=O)[C@H](Cc2ccccc2)NC(=O)[C@H](CC(C)C)N(C)C(=O)[C@H](C(C)C)NC1=O (HELM PEPTIDE1{F.[meL].L.V.[meL]}$PEPTIDE1,PEPTIDE1,1:R1-5:R2$$$V2.0) | 20 | 0
6 | CC(C)C[C@@H]1NC(=O)[C@H](C(C)C)NC(=O)[C@H](CC(C)C)N(C)C(=O)[C@H](CC(C)C)NC(=O)[C@H](Cc2ccccc2)NC1=O (HELM PEPTIDE1{F.L.[meL].V.L}$PEPTIDE1,PEPTIDE1,1:R1-5:R2$$$V2.0) | 30 | 57
7 | CC[C@H]1NC(=O)[C@H](CC(C)C)NC(=O)[C@H](CC(C)C)NC(=O)[C@H](Cc2ccccc2)NC(=O)[C@H](CC(C)C)NC1=O (HELM PEPTIDE1{F.L.L.[CC[C@@H](N[*:1])C(=O)[*:2]].L}$PEPTIDE1,PEPTIDE1,1:R1-5:R2$$$V2.0) | 17 | 20
8 | CC(C)C[C@@H]1NC(=O)[C@H](Cc2ccccc2)NC(=O)[C@H](CC(C)C)NC(=O)[C@H](C(C)C)NC(=O)[C@@H](CC(C)C)NC1=O (HELM PEPTIDE1{F.L.[dL].V.L}$PEPTIDE1,PEPTIDE1,1:R1-5:R2$$$V2.0) | 0 | 15
9 | CC(C)C[C@@H]1NC(=O)[C@@H](Cc2ccccc2)NC(=O)[C@@H](CC(C)C)NC(=O)[C@@H](C(C)C)NC(=O)[C@H](CCCCN)NC1=O (HELM PEPTIDE1{K.[dV].[dL].[dF].L}$PEPTIDE1,PEPTIDE1,1:R1-5:R2$$$V2.0) | 2 | 17
10 | CC(C)C[C@@H]1NC(=O)[C@H](Cc2ccccc2)NC(=O)[C@@H](CC(C)C)NC(=O)[C@@H](C(C)C)NC(=O)[C@H](CC(C)C)NC1=O (HELM PEPTIDE1{F.L.L.[dV].[dL]}$PEPTIDE1,PEPTIDE1,1:R1-5:R2$$$V2.0) | 34 | 17
11 | CC[C@@H]1NC(=O)[C@H](CC(C)C)NC(=O)[C@H](CC(C)C)NC(=O)[C@H](Cc2ccccc2)NC(=O)[C@H](CC(C)C)NC1=O (HELM PEPTIDE1{[Abu].L.F.L.L}$PEPTIDE1,PEPTIDE1,1:R1-5:R2$$$V2.0) | 1 | 8
12 | CC(C)C[C@@H]1NC(=O)[C@H](Cc2ccccc2)NC(=O)[C@@H](CC(C)C)N(C)C(=O)[C@@H](C(C)C)N(C)C(=O)[C@H](CC(C)C)NC1=O (HELM PEPTIDE1{F.L.L.[CC(C)[C@H](C(=O)[*:2])N(C)[*:1]].[CC(C)C[C@H](C(=O)[*:2])N(C)[*:1]]}$PEPTIDE1,PEPTIDE1,1:R1-5:R2$$$V2.0) | 30 | 7
